# Experimental data collected from several papers.
# Target: Tyrosine-protein kinase BTK (BTK, Homo sapiens, UniProt Q06187)
# Read-out: enzyme activity
# Action: inhibitor
Structure (SMILES),technique,concentration,inhibition [%]
CN(c1ncccc1CNc1nc(Nc2ccc3c(c2)CC(=O)N3)ncc1C(F)(F)F)S(C)(=O)=O,,1 µM,65
CNC(=O)c1cc(Oc2ccc(NC(=O)Nc3ccc(Cl)c(C(F)(F)F)c3)cc2)ccn1,,10 µM,43
CC/C(=N\NC(=O)NCc1cccc(O)c1)c1ccc(O)c(C)c1O,,0.1 µM,-0.2
COc1cc2ncnc(Nc3ccc(Oc4ccccc4)c(C)c3C)c2cc1OC,,1 µM,33
CCCS(=O)(=O)Nc1ccc(F)c(C(=O)c2c[nH]c3ncc(-c4ccc(Cl)cc4)cc23)c1F,,1 µM,< 10
O=C(CSc1nc2nccnc2c(=O)n1CCc1ccccc1)Nc1nccs1,,10 µM,4
CNCc1ccc(-c2cc(-c3nc(-c4ccc(S(=O)(=O)C(C)C)cc4)cnc3N)on2)cc1,,2 µM,6
CN(C)C1CCN(CC#Cc2nn(C3CCCC3)c3nc(NCc4ccccc4)ncc23)C1 (stereo not drawn),FRET,0.1 µM,8
Cc1ccc(Nc2nccc(N(C)c3ccc4c(C)n(C)nc4c3)n2)cc1S(N)(=O)=O,,0.3 µM,12
COc1ccc(F)cc1C(=O)NCc1ccc(-c2nn([C@@H](C)C(F)(F)F)c(N)c2C(N)=O)cc1,radiometric,0.1 µM,97
CNC(=O)c1cc2c(Oc3ccc(NC(=O)C4(C(=O)Nc5ccc(F)cc5)CC4)cc3)ccnc2cc1OC,radiometric,1 µM,94
CCN(CC)CCNC(=O)c1c(C)[nH]c(/C=C2\C(=O)Nc3ccc(F)cc32)c1C,,0.3 µM,16
